Numbering of substitutions follows the chain as printed. Calls of active or inactive are those of the source. The rule behind the calls is not given here.
Tests used:
[1] = biological target: T1, Protein-glutamine gamma-glutamyltransferase (Homo sapiens, UniProt P21980); test: Non-competitive inhibition of recombinant human TG2 V224 mutant deamidation activity using Cbz-Gln-Gly as substrate preincubated for 30 mins followed by substrate addition by GDH-coupled assay in presence of 5 mM Ca2+
Summary of the method: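 V224 TG2 (0.5 μM) deamidation by GDH-coupled assay at 5 mM Ca2+. Rates measured across substrate concentrations at several inhibitor levels. Mode and Ki derived by Michaelis-Menten and Lineweaver-Burk analysis.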

[2] = test system: Protein-glutamine gamma-glutamyltransferase (Homo sapiens), P21980 [UNDEFINED MUTATION]; test: Activation of recombinant human TG2 V224 mutant deamidation activity using Cbz-Gln-Gly as substrate at 25 uM preincubated for 30 mins followed by substrate addition by GDH-coupled assay in presence of 0.6 mM Ca2+
[3] = biological target: T2, Protein-glutamine gamma-glutamyltransferase (Homo sapiens) (UniProt P21980); test: Activation of extracellular TG2 transamidating activity in human WI38 cells assessed as incorporation of 5-BP into fibronectin at 1 uM preincubated for 30 mins followed by 5-BP addition measured after 3 hrs by DAPI staining-based confocal fluorescence microscopic analysis; type: cell-based; details: WI-38
T2 sequence (whole entry): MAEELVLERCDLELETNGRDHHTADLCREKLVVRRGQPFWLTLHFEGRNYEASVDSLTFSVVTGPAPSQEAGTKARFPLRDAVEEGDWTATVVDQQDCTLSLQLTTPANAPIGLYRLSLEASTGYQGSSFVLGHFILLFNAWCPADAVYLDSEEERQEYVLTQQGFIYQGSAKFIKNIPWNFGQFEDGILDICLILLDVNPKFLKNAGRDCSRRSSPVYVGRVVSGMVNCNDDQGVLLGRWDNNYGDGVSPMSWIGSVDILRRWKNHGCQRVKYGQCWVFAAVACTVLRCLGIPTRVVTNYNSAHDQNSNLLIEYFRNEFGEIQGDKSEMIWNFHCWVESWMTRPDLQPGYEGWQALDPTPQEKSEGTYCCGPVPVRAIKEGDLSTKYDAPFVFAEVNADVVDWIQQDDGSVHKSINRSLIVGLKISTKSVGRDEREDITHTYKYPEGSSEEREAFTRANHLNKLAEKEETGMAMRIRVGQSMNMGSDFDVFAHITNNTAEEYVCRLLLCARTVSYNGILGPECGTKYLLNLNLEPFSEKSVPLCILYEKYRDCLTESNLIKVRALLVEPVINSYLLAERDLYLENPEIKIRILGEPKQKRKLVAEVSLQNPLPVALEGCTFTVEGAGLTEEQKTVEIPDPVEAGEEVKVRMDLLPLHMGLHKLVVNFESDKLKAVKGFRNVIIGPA
Summary of the method: (§1)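 WI-38 fibroblasts grown to confluence, pre-incubated 30 min with vehicle (1% DMSO) or compound, then incubated with 200 μM 5-(biotinamido)-pentylamine for 3 h. Cells fixed and stained to image 5-BP incorporation into extracellular matrix proteins as a measure of TG2 transamidation. Five images sampled per well.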

[4] = biological target: T2, Protein-glutamine gamma-glutamyltransferase (Homo sapiens); test: Activation of extracellular TG2 transamidating activity in human WI38 cells assessed as incorporation of 5-BP into fibronectin at 10 uM preincubated for 30 mins followed by 5-BP addition measured after 3 hrs by DAPI staining-based confocal fluorescence microscopic analysis; type: cell-based; details: WI-38; summary of the method: as §1
[5] = test system: T3, Protein-glutamine gamma-glutamyltransferase (Homo sapiens), P21980 [R580A]; test: Activation of recombinant human TG2 R580A mutant deamidation activity using Cbz-Gln-Gly as substrate at 10 uM preincubated for 30 mins followed by substrate addition by GDH-coupled assay in presence of 3 mM Ca2+/500 uM GMP-PNP
T3 sequence (whole entry): T2 sequence (whole entry) with R580A
Summary of the method: (§2)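 GDH-coupled deamidation assay comparing wild-type and R580A TG2 at 0.5 μM enzyme and 3 mM Ca2+, with and without GMP-PNP.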

[6] = test system: Protein-glutamine gamma-glutamyltransferase (Homo sapiens), P21980 [UNDEFINED MUTATION]; test: Effect on closed state of recombinant human TG2 V224 mutant at 100 uM after 1 hr by native PAGE analysis
[7] = test system: Protein-glutamine gamma-glutamyltransferase (Homo sapiens), P21980 [UNDEFINED MUTATION]; test: Effect on open state of recombinant human TG2 V224 mutant at 100 uM after 1 hr by native PAGE analysis
[8] = test system: Protein-glutamine gamma-glutamyltransferase (Homo sapiens), P21980 [UNDEFINED MUTATION]; test: Inhibition of human TG2 E447Q/E451Q/E452Q/E454Q mutant deamidation activity using Cbz-Gln-Gly as substrate preincubated for 30 mins followed by substrate addition by GDH-coupled assay in presence of 5 mM Ca2+
[9] = test system: Protein-glutamine gamma-glutamyltransferase (Homo sapiens), P21980 [UNDEFINED MUTATION]; test: Activation of recombinant human TG2 V224 mutant transamidating activity assessed as 5-BP incorporation into immobilized N-N-dimethylcasein at 15 uM preincubated for 30 mins followed by 5-BP addition measured after 1 hr by streptavidin-based microtiter plate assay in presence of 0.6 mM Ca2+/100 uM GMP-PNP
Summary of the method: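 Transamidation microtiter assay: 5-BP incorporated into immobilized N,N-dimethylcasein by V224 TG2 at 0.6 mM Ca2+ plus 100 μM GMP-PNP, with incorporated biotin quantified with streptavidin.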

[10] = biological target: T2, Protein-glutamine gamma-glutamyltransferase (Homo sapiens); test: Inhibition of human TG2 truncated (1 to 466 amino acid residues) mutant at 15 uM in presence of 5 mM Ca2+
Summary of the method: (§3)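 GDH-coupled deamidation with wild-type or truncated (1-466) TG2 at 0.5 μM enzyme and 5 mM Ca2+. Activity normalized to each protein's own maximum.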

[11] = test system: Protein-glutamine gamma-glutamyltransferase (Homo sapiens), P21980 [UNDEFINED MUTATION]; test: Activation of recombinant human TG2 V224 mutant deamidation activity using Cbz-Gln-Gly as substrate preincubated for 30 mins followed by substrate addition by GDH-coupled assay in presence of 0.5 to 0.7 mM Ca2+
[12] = biological target: T2, Protein-glutamine gamma-glutamyltransferase (Homo sapiens); test: Inhibition of wild type human TG2 at 15 uM in presence of 5 mM Ca2+; summary of the method: as §3
[13] = biological target: T2, Protein-glutamine gamma-glutamyltransferase (Homo sapiens); test: Inhibition of wild type human TG2 deamidation activity using Cbz-Gln-Gly as substrate preincubated for 30 mins followed by substrate addition by GDH-coupled assay in presence of 5 mM Ca2+; summary of the method: as §3
[14] = test system: Protein-glutamine gamma-glutamyltransferase (Homo sapiens), P21980 [UNDEFINED MUTATION]; test: Inhibition of human TG2 E396Q/N398S/D400N mutant deamidation activity using Cbz-Gln-Gly as substrate preincubated for 30 mins followed by substrate addition by GDH-coupled assay in presence of 5 mM Ca2+
[15] = test system: T3, Protein-glutamine gamma-glutamyltransferase (Homo sapiens), P21980 [R580A]; test: Inhibition of recombinant human TG2 R580A mutant deamidation activity using Cbz-Gln-Gly as substrate at 10 uM preincubated for 30 mins followed by substrate addition by GDH-coupled assay in presence of 3 mM Ca2+; summary of the method: as §2
[16] = test system: Protein-glutamine gamma-glutamyltransferase (Homo sapiens), P21980 [UNDEFINED MUTATION]; test: Activation of recombinant human TG2 V224 mutant deamidation activity using Cbz-Gln-Gly as substrate at 15 uM preincubated for 30 mins followed by substrate addition by GDH-coupled assay in presence of 0.6 mM Ca2+
[17] = biological target: T1, Protein-glutamine gamma-glutamyltransferase; test: Competitive inhibition of recombinant human TG2 V224 mutant deamidation activity using Cbz-Gln-Gly as substrate preincubated for 30 mins followed by substrate addition by Lineweaver-Burk plot analysis in presence of 5 mM Ca2+
Summary of the method: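 Deamidation of Cbz-Gln-Gly by the V224 allele of human TG2 (0.5 μM) was read by a GDH-coupled assay at 5 mM Ca2+. Michaelis-Menten data were collected at several inhibitor levels, and Ki was derived from Lineweaver-Burk analysis.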

[18] = test system: Protein-glutamine gamma-glutamyltransferase (Homo sapiens), P21980 [UNDEFINED MUTATION]; test: Effect on open state of recombinant human TG2 V224 mutant at 500 uM after 1 hr by native PAGE analysis in presence of 1 mM MgCl2
[19] = test system: Protein-glutamine gamma-glutamyltransferase (Homo sapiens), P21980 [UNDEFINED MUTATION]; test: Effect on closed state of recombinant human TG2 V224 mutant at 500 uM after 1 hr by native PAGE analysis in presence of 1 mM MgCl2

Compound: O=C(/C=C1/C(=O)N(c2ccccc2)c2cccc(Cl)c21)c1cccnc1
- Ki [1]: 9.1 µM
- Activity [2]: Active

Compound: O=C1Nc2cccc(Cl)c2/C1=C\C(=O)c1ccc(Cl)cc1
- Ki [1]: 47 µM
- Activity [3]: Active
- Activity [4]: inactive

Compound: COc1ccccc1C(=O)/C=C1/C(=O)Nc2cccc(Cl)c21
- Activity [5]: Active
- Activity [6]: inactive
- Activity [7]: inactive
- inhibition [8]: inactive
- Activity [9]: Active
- inhibition [10]: Active
- Ki [1]: 3.3 µM
- Activity [11]: Active
- Activity [3]: Active
- Activity [4]: inactive
- inhibition [12]: Active
- inhibition [13]: Active
- inhibition [14]: Active
- inhibition [15]: Active
- Activity [16]: Active

Compound: Nc1nc2c(ncn2[C@@H]2O[C@H](COP(=O)(O)OP(=O)(O)NP(=O)(O)O)[C@@H](O)[C@H]2O)c(=O)[nH]1 [PHOSPHOAMINOPHOSPHONIC ACID GUANYLATE ESTER]
- Ki [17]: 27 µM
- Activity [18]: inactive
- Activity [19]: inactive

Compound: O=C1Nc2ccccc2/C1=C\C(=O)c1cccnc1
- Ki [1]: 86 µM
